From ChEMBL document CHEMBL1147771, “Synthesis and antibacterial activity of 9-substituted minocycline derivatives” (2006)
≈ marks a conversion by molar mass, not a printed value.

Legend:
Type in all cases: functional
[1] = system: Escherichia coli; test: Antibacterial activity against Escherichia coli UBMS 88-1 carrying tetB-resistant determinant
Method in brief: (§1)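 Antibacterial activity determined by agar dilution.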

[2] = system: Staphylococcus aureus; test: Antibacterial activity against Staphylococcus aureus UBMS 90-1 carrying tetM-resistant determinant; method in brief: as §1
[3] = system: Staphylococcus aureus; test: Antibacterial activity against Staphylococcus aureus Smith
Method in brief: (§2)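 MICs determined by agar dilution.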

[4] = system: Escherichia coli; test: Antibacterial activity against Escherichia coli UBMS 89-1 carrying tetM-resistant determinant; method in brief: as §1
[5] = system: Staphylococcus aureus; test: Antibacterial activity against Staphylococcus aureus UBMS 90-3; method in brief: as §2
[6] = system: Escherichia coli; test: Antibacterial activity against Minocylcine sensitive Escherichia coli 89-2; method in brief: as §2
[7] = system: Escherichia coli; test: Antibacterial activity against Minocycline sensitive Escherichia coli 88-2; method in brief: as §2
[8] = system: Enterococcus faecalis; test: Antibacterial activity against Enterococcus faecalis ATCC 29212; method in brief: as §2
[9] = system: Staphylococcus aureus; test: Antibacterial activity against Staphylococcus aureus UBMS 90-2 carrying tetM-resistant determinant; method in brief: as §1
[10] = system: Staphylococcus aureus; test: Antibacterial activity against Staphylococcus aureus UBMS 88-7 carrying the tetK-resistant determinant; method in brief: as §1
[11] = system: Escherichia coli; test: Antibacterial activity against Minocycline sensitive Escherichia coli 90-5; method in brief: as §1
[12] = system: Escherichia coli; test: Antibacterial activity against Escherichia coli UBMS 90-4 carrying tetM-resistant determinant; method in brief: as §1

Structure (SMILES) | MIC [1] [µg/mL] | MIC [2] [µg/mL] | MIC [3] [µg/mL] | MIC [4] [µg/mL] | MIC [5] [µg/mL] | MIC [6] [µg/mL] | MIC [7] [µg/mL] | MIC [8] [µg/mL] | MIC [9] [µg/mL] | MIC [10] [µg/mL] | MIC [11] [µg/mL] | MIC [12] [µg/mL]
CN(C)c1cc(NC(=O)c2cccs2)c(O)c2c1CC1CC3[C@H](N(C)C)C(=O)C(C(N)=O)=C(O)[C@@]3(O)C(=O)C1=C2O (some centres undefined) | > 32 | 4 (≈ 6.87 µM) | 2 (≈ 3.43 µM) | > 32 | 2 (≈ 3.43 µM) | > 32 | > 32 | 8 (≈ 13.7 µM) | 4 (≈ 6.87 µM) | 32 (≈ 54.9 µM) |  | 
CN(C)c1cc(NC(=O)CNC2CCCC2)c(O)c2c1CC1CC3[C@H](N(C)C)C(=O)C(C(N)=O)=C(O)[C@@]3(O)C(=O)C1=C2O (some centres undefined) | 0.25 (≈ 0.418 µM) | 0.25 (≈ 0.418 µM) | 0.25 (≈ 0.418 µM) |  | 0.12 (≈ 0.201 µM) |  |  | 0.12 (≈ 0.201 µM) |  | 2 (≈ 3.35 µM) | 0.25 (≈ 0.418 µM) | 0.25 (≈ 0.418 µM)
CN(C)c1cc(NS(=O)(=O)c2ccccc2)c(O)c2c1CC1CC3[C@H](N(C)C)C(=O)C(C(N)=O)=C(O)[C@@]3(O)C(=O)C1=C2O (some centres undefined) | 16 (≈ 26.1 µM) | 4 (≈ 6.53 µM) | 4 (≈ 6.53 µM) |  | 4 (≈ 6.53 µM) | 16 (≈ 26.1 µM) | 8 (≈ 13.1 µM) | 0.06 (≈ 0.0979 µM) | 0.06 (≈ 0.0979 µM) | 4 (≈ 6.53 µM) |  | 
CN(C)c1cc(NC(=O)CCC2CCCC2)c(O)c2c1CC1CC3[C@H](N(C)C)C(=O)C(C(N)=O)=C(O)[C@@]3(O)C(=O)C1=C2O (some centres undefined) | > 128 | 8 (≈ 13.4 µM) | 4 (≈ 6.7 µM) |  | 4 (≈ 6.7 µM) |  |  | 8 (≈ 13.4 µM) | 8 (≈ 13.4 µM) | 8 (≈ 13.4 µM) | > 128 | > 128
Cc1ccccc1C(=O)Nc1cc(N(C)C)c2c(c1O)C(O)=C1C(=O)[C@]3(O)C(O)=C(C(N)=O)C(=O)[C@@H](N(C)C)C3CC1C2 (some centres undefined) | 2 (≈ 3.39 µM) | 8 (≈ 13.5 µM) | 1 (≈ 1.69 µM) |  | 1 (≈ 1.69 µM) | > 32 | > 32 | 2 (≈ 3.39 µM) | 2 (≈ 3.39 µM) | 4 (≈ 6.77 µM) |  | 
CN(C)CC(=O)Nc1cc(N(C)C)c2c(c1O)C(=O)C1=C(O)[C@]3(O)C(O)=C(C(N)=O)C(=O)[C@@H](N(C)C)C3CC1C2 (some centres undefined) | 0.25 (≈ 0.448 µM) | 0.12 (≈ 0.215 µM) | 0.06 (≈ 0.108 µM) |  | 0.06 (≈ 0.108 µM) |  |  | 0.06 (≈ 0.108 µM) |  | 0.5 (≈ 0.897 µM) | 0.12 (≈ 0.215 µM) | 0.25 (≈ 0.448 µM)
CN(C)c1cc(NC(=O)c2ccccc2F)c(O)c2c1CC1CC3[C@H](N(C)C)C(=O)C(C(N)=O)=C(O)[C@@]3(O)C(=O)C1=C2O (some centres undefined) | > 32 | 4 (≈ 6.73 µM) | 1 (≈ 1.68 µM) |  | 1 (≈ 1.68 µM) | > 32 | > 32 | 4 (≈ 6.73 µM) | 2 (≈ 3.36 µM) | 8 (≈ 13.5 µM) |  | 
CN(C)c1cc(NC(=O)CNC(C)(C)C)c(O)c2c1C[C@H]1C[C@H]3[C@H](N(C)C)C(O)=C(C(N)=O)C(=O)[C@@]3(O)C(O)=C1C2=O [TIGECYCLINE] | 0.5 (≈ 0.854 µM) | 0.12 (≈ 0.205 µM) | 0.25 (≈ 0.427 µM) |  | 0.25 (≈ 0.427 µM) |  |  | 0.12 (≈ 0.205 µM) |  | 0.5 (≈ 0.854 µM) | 0.25 (≈ 0.427 µM) | 0.12 (≈ 0.205 µM)
CN(C)c1cc(NC(=O)c2ccccc2)c(O)c2c1CC1CC3[C@H](N(C)C)C(=O)C(C(N)=O)=C(O)[C@@]3(O)C(=O)C1=C2O (some centres undefined) | > 32 | 4 (≈ 6.94 µM) | 1 (≈ 1.73 µM) |  | 1 (≈ 1.73 µM) | > 32 | > 32 | 4 (≈ 6.94 µM) | 4 (≈ 6.94 µM) | 8 (≈ 13.9 µM) |  | 
CN(C)c1cc(NS(C)(=O)=O)c(O)c2c1CC1CC3[C@H](N(C)C)C(=O)C(C(N)=O)=C(O)[C@@]3(O)C(=O)C1=C2O (some centres undefined) | 8 (≈ 14.5 µM) | 0.25 (≈ 0.454 µM) | 0.12 (≈ 0.218 µM) |  | 0.12 (≈ 0.218 µM) | 2 (≈ 3.63 µM) | 2 (≈ 3.63 µM) | 0.06 (≈ 0.109 µM) | 0.06 (≈ 0.109 µM) | 8 (≈ 14.5 µM) |  | 
CN(C)CCCC(=O)Nc1cc(N(C)C)c2c(c1O)C(=O)C1=C(O)[C@]3(O)C(O)=C(C(N)=O)C(=O)[C@@H](N(C)C)C3CC1C2 (some centres undefined) | > 32 | 8 (≈ 13.7 µM) | 2 (≈ 3.41 µM) |  | 2 (≈ 3.41 µM) |  |  | 4 (≈ 6.83 µM) | 4 (≈ 6.83 µM) | 16 (≈ 27.3 µM) | 16 (≈ 27.3 µM) | 16 (≈ 27.3 µM)
CC(=O)Nc1nc(C)c(S(=O)(=O)Nc2cc(N(C)C)c3c(c2O)C(O)=C2C(=O)[C@]4(O)C(O)=C(C(N)=O)C(=O)[C@@H](N(C)C)C4CC2C3)s1 (some centres undefined) | > 32 | 32 (≈ 46.3 µM) | 2 (≈ 2.9 µM) | 32 (≈ 46.3 µM) | 2 (≈ 2.9 µM) | > 32 | > 32 | 1 (≈ 1.45 µM) | 4 (≈ 5.79 µM) | 32 (≈ 46.3 µM) |  | 
CN(C)c1cc(NS(=O)(=O)c2ccc(Cl)cc2)c(O)c2c1CC1CC3[C@H](N(C)C)C(=O)C(C(N)=O)=C(O)[C@@]3(O)C(=O)C1=C2O (some centres undefined) | > 32 | 0.25 (≈ 0.386 µM) | 0.12 (≈ 0.185 µM) |  | 0.12 (≈ 0.185 µM) | > 32 | > 32 | 0.06 (≈ 0.0927 µM) | 0.12 (≈ 0.185 µM) | 1 (≈ 1.55 µM) |  | 
CN(C)c1cc(NC(=O)CO)c(O)c2c1CC1CC3[C@H](N(C)C)C(=O)C(C(N)=O)=C(O)[C@@]3(O)C(=O)C1=C2O (some centres undefined) | > 32 | 4 (≈ 7.54 µM) | 0.5 (≈ 0.942 µM) |  | 1 (≈ 1.88 µM) |  |  | 32 (≈ 60.3 µM) | 2 (≈ 3.77 µM) | > 32 | > 32 | > 32
CN(C)c1cc(NC(=O)c2cccc(C(F)(F)F)c2)c(O)c2c1CC1CC3[C@H](N(C)C)C(=O)C(C(N)=O)=C(O)[C@@]3(O)C(=O)C1=C2O (some centres undefined) | > 32 | 1 (≈ 1.55 µM) | 1 (≈ 1.55 µM) | > 32 | 0.5 (≈ 0.776 µM) | > 32 | > 32 | 1 (≈ 1.55 µM) | 1 (≈ 1.55 µM) | 1 (≈ 1.55 µM) |  | 
CN(C)c1ccc(C(=O)Nc2cc(N(C)C)c3c(c2O)C(O)=C2C(=O)[C@]4(O)C(O)=C(C(N)=O)C(=O)[C@@H](N(C)C)C4CC2C3)cc1 (some centres undefined) | > 32 | 16 (≈ 25.8 µM) | 4 (≈ 6.45 µM) | > 32 | 8 (≈ 12.9 µM) | > 32 | > 32 | 8 (≈ 12.9 µM) | 8 (≈ 12.9 µM) | 16 (≈ 25.8 µM) |  | 
CN(C)c1ccc(O)c2c1C[C@H]1C[C@H]3[C@H](N(C)C)C(O)=C(C(N)=O)C(=O)[C@@]3(O)C(O)=C1C2=O [MINOCYCLINE] | 16 (≈ 35 µM) | 8 (≈ 17.5 µM) | 0.06 (≈ 0.131 µM) | > 32 | 0.03 (≈ 0.0656 µM) | 2 (≈ 4.37 µM) | 0.25 (≈ 0.546 µM) | 2 (≈ 4.37 µM) | 2 (≈ 4.37 µM) | 0.25 (≈ 0.546 µM) |  | 
CN(C)c1cc(NS(=O)(=O)c2cccs2)c(O)c2c1CC1CC3[C@H](N(C)C)C(=O)C(C(N)=O)=C(O)[C@@]3(O)C(=O)C1=C2O (some centres undefined) | 32 (≈ 51.7 µM) | 1 (≈ 1.62 µM) | 0.03 (≈ 0.0485 µM) |  | 0.25 (≈ 0.404 µM) | 16 (≈ 25.9 µM) | 8 (≈ 12.9 µM) | 0.25 (≈ 0.404 µM) | 0.25 (≈ 0.404 µM) | 2 (≈ 3.23 µM) |  | 
